High-throughput results as filed in PubChem BioAssay.
Efflux pump mplx = inhibitors of Candida antifungal efflux pumps expressed in yeast; S. cerevisiae Candida pump triplex, Nile Red efflux; inhibition, % at 10 µM; AID 485275; actives 0.44% (n = 330,000);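 active = plate passing quality check with inhibition over a set limit, or well fluorescence over plate mean plus 4 SD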;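 note: Nile Red retained in pooled yeast measured as flow cytometry median fluorescence; 0% = buffer negative control and 100% = Enniatin B positive control; higher means more Nile Red kept so more efflux inhibition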
AI-2 QS modul = modulators of Vibrio harveyi AI-2 quorum sensing system; Vibrio harveyi JMH597 AI-2 luminescence/OD600 ratio, 9 h; stronger effect = lower value; strain lacks LuxN and CqsS sensors; 0 = neutral-control median; activity change, % at 7.5 µM; actives 0.4% (n = 300,000); AID 2094; in the data active = activity change below about -75%, passing the limit was not always enough; inconclusive = no clear call, values can overlap the other calls;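 note: luminescence divided by OD600 gain over 9 h not by final OD600 alone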
PolyA inh = blocks polyadenylation in yeast reporter cells | S. cerevisiae SKY197-pL101 polyadenylation reporter, beta-gal luminescence; efflux-impaired pdr1/pdr3 knockout yeast; score 100 = 6 SD above DMSO | activity score, % at 12 µM | actives 0.02% (n = 300,000) | AID 1875;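 active = lowest replicate activity score at least 50, where 100 means six control SD above control mean; inconclusive = lowest score under 50 but half or more replicates reach 50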;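 note: yeast exposed to compound for 9 h at 30 °C; higher score means more reporter readthrough which indicates perturbed polyadenylation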
T cruzi inh = T. cruzi replication inhibition. AID 1885. inhibition, % (concentration not given with the values). T. cruzi beta-gal in NIH3T3, luminescence, 90 h. actives 1.4% (n = 300,000);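 active = mean inhibition across valid replicates above about 55%, limit read from the data; inconclusive = mean below that limit but half or more replicates reach it; inactive = mean below it, under half of replicates reach it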;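 note: signal also drops with host cell toxicity which is not excluded here; 0% = plate median of DMSO wells and 100% = zero luminescence signal; higher percent means less beta-gal luminescence so fewer parasites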
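System – NIH/3T3 host cells with β-galactosidase reporter T. cruzi · Doses – single 50 nL compound addition per well in DMSO · Reagent – 5000 T. cruzi trypomastigotes/well · Medium – Low-serum DMEM with 2% FBS · Timing – ≥90 h infection period, 3 h prior cell attachment · Evaluation – parasite load inhibition, % · Technique – GalScreen luminescence, 60 min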
HDAC3 inh = human HDAC3 inhibition. inhibition, % at 8.3 µM. recombinant HDAC3, fluorogenic peptide/trypsin coupled, fluorescence. actives 0.15% (n = 320,000). AID 2718; in the data active = inhibition above about 26%, passing the limit was not always enough; inconclusive = no clear call, values can overlap the other calls
Target sequence (O15379 whole entry, looked up): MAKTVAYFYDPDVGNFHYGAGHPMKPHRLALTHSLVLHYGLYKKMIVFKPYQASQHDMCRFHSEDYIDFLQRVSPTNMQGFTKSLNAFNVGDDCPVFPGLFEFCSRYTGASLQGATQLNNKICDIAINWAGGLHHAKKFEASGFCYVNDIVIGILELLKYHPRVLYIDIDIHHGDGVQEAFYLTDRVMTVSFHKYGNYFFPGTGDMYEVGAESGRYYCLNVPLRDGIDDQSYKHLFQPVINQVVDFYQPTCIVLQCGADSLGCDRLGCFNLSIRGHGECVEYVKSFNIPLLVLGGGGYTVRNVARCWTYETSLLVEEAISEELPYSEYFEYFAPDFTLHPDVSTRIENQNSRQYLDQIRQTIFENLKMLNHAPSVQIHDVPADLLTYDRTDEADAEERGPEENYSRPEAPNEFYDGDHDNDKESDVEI
An asterisk follows results filed as active. Shown are actives, neighbours in structure and some others; about 2.2% of the full set was active somewhere.

Screening C=CC[C@H](CC(=O)N(CCO)Cc1ccccc1)C(=O)N[C@H](COC(=O)[C@@H](CC=C)Cc1ccc(F)cc1)Cc1ccccc1 returned Efflux pump mplx 0 and HDAC3 inh 33*.
Cc1ccc(S(=O)(=O)N2CCOCC2)cc1NC(=O)COc1ccccc1Cc1ccccc1 was read as Efflux pump mplx 0 and HDAC3 inh 9.
For CCOC(=O)c1cc2c(=O)n3ccccc3nc2n(C(C)C)c1=NC(=O)c1ccncc1 the results were Efflux pump mplx 0, AI-2 QS modul 16, PolyA inh -5, T cruzi inh 9 and HDAC3 inh -38.
Screening Cn1c(-c2ccccc2)cc2c3no[n+]([O-])c3ccc21 returned Efflux pump mplx 0, AI-2 QS modul 24, PolyA inh 2, T cruzi inh 73* and HDAC3 inh -7.
For CC(=O)OCC1OC(n2cc(F)c(=O)[nH]c2=O)C(OC(C)=O)C1OC(C)=O (stereo not drawn) the results were Efflux pump mplx 0, AI-2 QS modul 18, PolyA inh 20, T cruzi inh -80 and HDAC3 inh -2.
Screening O=S(=O)(Nc1cccc2cccnc12)c1ccc(S(=O)(=O)N2CCCC2)cc1 returned Efflux pump mplx 0, AI-2 QS modul 40, PolyA inh -6, T cruzi inh 69* and HDAC3 inh -8.
CN(C)CCNC(=O)COc1ccc(C23CC4CC(CC(C4)C2)C3)cc1 was read as Efflux pump mplx 0, AI-2 QS modul 6, PolyA inh -26, T cruzi inh 68* and HDAC3 inh 3.
Screening CCN(CC)CCCNC1=C(Cl)C(=O)c2ccccc2C1=O returned Efflux pump mplx 0, AI-2 QS modul 17, PolyA inh -12, T cruzi inh 79* and HDAC3 inh 4.
For Cc1ccc(C(=O)CSc2nc(O)cc(=O)[nH]2)cc1C the results were Efflux pump mplx 0, AI-2 QS modul 20, PolyA inh -5, T cruzi inh -6 and HDAC3 inh 30*.
For COC(=O)c1ccc2nc(C3CCCCC3)c3c(c2c1)CCC3 the results were Efflux pump mplx 0, AI-2 QS modul 8, PolyA inh -8, T cruzi inh -19 and HDAC3 inh 2.
For CN(C)S(=O)(=O)Nc1ccc(Oc2ccccc2)cc1 the results were Efflux pump mplx 0, AI-2 QS modul -93*, PolyA inh -6, T cruzi inh 3 and HDAC3 inh 0.
For CCN1CCc2c(C#N)c(NCc3ccccc3)nc(N(CC)CC)c2C1 the results were Efflux pump mplx 0, AI-2 QS modul 25, PolyA inh -14, T cruzi inh 82* and HDAC3 inh 5.
For CCCCCCCC[n+]1c(C)n(-c2ccccc2)c2ccc(NC(C)=O)cc21 the results were Efflux pump mplx 0, AI-2 QS modul 13, PolyA inh 14, T cruzi inh 65* and HDAC3 inh -3.
`CCN(CC)S(=O)(=O)c1ccc2c(c1)C(=NO)c1cc(S(=O)(=O)N(CC)CC)ccc1-2` gave Efflux pump mplx 0, AI-2 QS modul 15, PolyA inh -16, T cruzi inh 63* and HDAC3 inh -14.
`CCOc1ccc(S(=O)(=O)N2CCN(C(=O)c3cccnc3)CC2)cc1` gave Efflux pump mplx 0, AI-2 QS modul -11, PolyA inh 8, T cruzi inh -5 and HDAC3 inh -3.
Cn1c(=O)c([N+](=O)[O-])c(NCCc2ccccc2)c2ccccc21 was read as Efflux pump mplx 0, AI-2 QS modul 6, PolyA inh 9, T cruzi inh 59* and HDAC3 inh -4.
For O=C(CN1CCCCCCC1)N/N=C/c1ccc([N+](=O)[O-])o1 the results were Efflux pump mplx 0, PolyA inh -4, T cruzi inh 58* and HDAC3 inh 4.
Screening CN1c2ccsc2/C(=N/Nc2ccc(F)cc2)CS1(=O)=O returned Efflux pump mplx 0, AI-2 QS modul 19, T cruzi inh 64* and HDAC3 inh 6.
For CN(C)CCCSc1nc(-c2ccccc2)nc2c1CCC2 the results were Efflux pump mplx 0, AI-2 QS modul 1, PolyA inh 11, T cruzi inh 71* and HDAC3 inh 2.
For CNC(=S)N/N=C/c1cccc(OCc2ccccc2F)c1 the results were Efflux pump mplx 0, AI-2 QS modul -5, PolyA inh 5, T cruzi inh 4 and HDAC3 inh 5.
`Cc1cccc(CCN=c2c([N+](=O)[O-])nn(-c3ccccc3)n2O)c1` gave Efflux pump mplx 0, AI-2 QS modul 5, PolyA inh -18 and T cruzi inh 43.
O=C(c1cccc(F)c1)n1nnc2ccccc21 was read as Efflux pump mplx 0, AI-2 QS modul 3, PolyA inh -22, T cruzi inh -4 and HDAC3 inh 0.
`CCOc1cc(CNCCCN2CCOCC2)cc(Br)c1OCc1ccccc1Cl` gave Efflux pump mplx 0, AI-2 QS modul 30, PolyA inh 7, T cruzi inh 80* and HDAC3 inh 12.
`CN(CCOc1ccccc1)C(=O)c1cc([N+](=O)[O-])ccc1N1CCOCC1` gave Efflux pump mplx 0, AI-2 QS modul 21, PolyA inh -10 and T cruzi inh 11.
O=C(Nc1ccn(Cc2ccccc2F)n1)c1ccc(COc2ccccc2Cl)cc1 was read as Efflux pump mplx 0, AI-2 QS modul 26, PolyA inh 10, T cruzi inh 24 and HDAC3 inh 10.
Screening Cc1nnc(Sc2cc(C(=O)NCCCN(C)Cc3ccccc3)c3ccccc3n2)s1 returned Efflux pump mplx 0, AI-2 QS modul 18, PolyA inh 5, T cruzi inh 64* and HDAC3 inh 14.
COC(=O)c1ccc(NC(=O)Cn2nnc3ccccc32)cc1 was read as Efflux pump mplx 0, AI-2 QS modul inconclusive, PolyA inh 0, T cruzi inh 0 and HDAC3 inh -5.
`COC(=O)C(C)Sc1n[nH]c(=S)s1` (stereo not drawn) gave Efflux pump mplx 0, AI-2 QS modul 5, PolyA inh 10, T cruzi inh -10 and HDAC3 inh 31*.
Screening O=C(O)c1cccc(NC2=C(Cl)C(=O)c3ccccc3C2=O)c1 returned AI-2 QS modul inconclusive, PolyA inh 9 and T cruzi inh 64*.
Screening COc1ccc(NCc2nnc(SCC(=O)c3ccc(OC)cc3)o2)cc1 returned Efflux pump mplx 0, AI-2 QS modul 22, PolyA inh -13, T cruzi inh -11 and HDAC3 inh 41*.
Cc1ccc(C(=O)N/N=C\c2ccc([N+](=O)[O-])o2)cn1 was read as Efflux pump mplx 0, AI-2 QS modul inconclusive, PolyA inh 1, T cruzi inh 58* and HDAC3 inh 3.
`CC(C)c1cccc(OCCN2CCCC2)c1` gave Efflux pump mplx 0, AI-2 QS modul 3, PolyA inh -1, T cruzi inh 43 and HDAC3 inh -4.
